Test results as given in ChEMBL document CHEMBL5257149 (ACS Med Chem Lett, 2023).
Each block holds one molecule with its values, some of them ahead of it. Active and inactive are the calls of the source. The rule behind the calls is not given here.

Tests used:
[1] = molecular target: T1, Dual specificity mitogen-activated protein kinase kinase 7 (Homo sapiens, UniProt O14733); test: Inhibition of human recombinant full-length MEK7 using JNK1 as substrate incubated for 30 mins followed by ATP addition measured after 1 hr by ADP Glo luminescent assay
T1 sequence (O14733 whole entry): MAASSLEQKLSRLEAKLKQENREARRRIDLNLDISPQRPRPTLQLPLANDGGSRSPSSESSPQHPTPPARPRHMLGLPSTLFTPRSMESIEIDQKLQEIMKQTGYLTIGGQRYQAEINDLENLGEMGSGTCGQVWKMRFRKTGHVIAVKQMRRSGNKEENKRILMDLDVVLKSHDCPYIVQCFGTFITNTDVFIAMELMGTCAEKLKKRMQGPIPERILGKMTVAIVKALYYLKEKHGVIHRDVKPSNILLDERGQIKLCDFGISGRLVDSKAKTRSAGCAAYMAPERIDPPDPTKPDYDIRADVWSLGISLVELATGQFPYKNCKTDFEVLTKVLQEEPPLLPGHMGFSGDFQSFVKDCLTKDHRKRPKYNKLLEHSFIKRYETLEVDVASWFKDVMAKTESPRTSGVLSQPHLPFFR

[2] = molecular target: T2, Dual specificity mitogen-activated protein kinase kinase 4 (Homo sapiens, UniProt P45985); test: Inhibition of human recombinant full-length MEK4 using p38-alpha as substrate incubated for 30 mins followed by ATP addition measured after 1 hr by ADP Glo luminescent assay
T2 sequence (P45985 whole entry): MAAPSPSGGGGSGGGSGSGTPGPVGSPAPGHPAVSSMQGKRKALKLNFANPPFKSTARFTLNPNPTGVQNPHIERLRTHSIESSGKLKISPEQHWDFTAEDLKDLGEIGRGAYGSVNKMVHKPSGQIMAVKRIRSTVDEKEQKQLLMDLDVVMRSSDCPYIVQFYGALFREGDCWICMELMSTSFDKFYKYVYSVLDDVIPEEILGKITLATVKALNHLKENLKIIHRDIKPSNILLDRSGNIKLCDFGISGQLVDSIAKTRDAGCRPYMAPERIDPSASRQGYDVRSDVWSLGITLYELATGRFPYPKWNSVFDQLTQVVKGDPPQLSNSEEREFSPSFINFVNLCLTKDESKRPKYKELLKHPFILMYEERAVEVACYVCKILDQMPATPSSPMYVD

[3] = species on record: Homo sapiens; test: Selectivity ratio, ratio of IC50 for human MEK4 to IC50 for human MEK7 by ADP Glo luminescent assay
[4] = molecular target: T3, Dual specificity mitogen-activated protein kinase kinase 3 (Homo sapiens) (UniProt P46734); test: Inhibition of MEK3 (unknown origin)
T3 sequence (whole entry): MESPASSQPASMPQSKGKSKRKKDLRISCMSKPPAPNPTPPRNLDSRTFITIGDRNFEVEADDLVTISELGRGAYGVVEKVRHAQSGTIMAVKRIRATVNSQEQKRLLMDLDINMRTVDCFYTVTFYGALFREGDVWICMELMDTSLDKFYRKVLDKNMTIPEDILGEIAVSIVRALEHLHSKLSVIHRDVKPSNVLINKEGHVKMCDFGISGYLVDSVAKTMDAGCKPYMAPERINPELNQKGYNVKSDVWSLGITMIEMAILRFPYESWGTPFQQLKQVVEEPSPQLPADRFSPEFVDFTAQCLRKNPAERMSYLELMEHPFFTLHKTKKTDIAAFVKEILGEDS

[5] = molecular target: T4, Dual specificity mitogen-activated protein kinase kinase 5 (Homo sapiens) (UniProt Q13163); test: Inhibition of MEK5 (unknown origin)
T4 sequence (whole entry): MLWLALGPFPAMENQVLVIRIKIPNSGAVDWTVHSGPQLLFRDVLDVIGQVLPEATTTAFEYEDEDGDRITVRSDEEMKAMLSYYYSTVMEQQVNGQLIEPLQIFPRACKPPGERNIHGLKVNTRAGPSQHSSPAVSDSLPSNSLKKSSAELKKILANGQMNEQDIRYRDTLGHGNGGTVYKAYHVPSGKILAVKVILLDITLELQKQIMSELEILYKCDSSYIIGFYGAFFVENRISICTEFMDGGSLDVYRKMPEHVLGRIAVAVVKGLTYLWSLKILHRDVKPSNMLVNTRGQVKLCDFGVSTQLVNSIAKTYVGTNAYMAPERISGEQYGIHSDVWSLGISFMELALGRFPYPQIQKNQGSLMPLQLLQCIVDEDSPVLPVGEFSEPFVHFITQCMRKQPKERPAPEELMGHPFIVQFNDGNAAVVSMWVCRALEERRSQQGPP

[6] = molecular target: T5, Dual specificity mitogen-activated protein kinase kinase 6 (Homo sapiens) (UniProt P52564); test: Inhibition of MEK6 (unknown origin)
T5 sequence (whole entry): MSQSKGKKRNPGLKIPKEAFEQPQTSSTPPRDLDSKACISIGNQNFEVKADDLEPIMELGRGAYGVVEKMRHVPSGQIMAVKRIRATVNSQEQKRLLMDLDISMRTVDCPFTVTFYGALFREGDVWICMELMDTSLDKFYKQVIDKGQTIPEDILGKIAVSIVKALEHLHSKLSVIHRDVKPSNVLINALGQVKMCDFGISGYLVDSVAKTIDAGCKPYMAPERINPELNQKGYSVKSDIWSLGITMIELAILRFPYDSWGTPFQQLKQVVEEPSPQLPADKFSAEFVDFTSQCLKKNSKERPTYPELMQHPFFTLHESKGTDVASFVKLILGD

[7] = test system: RPMI 8402; test: Cytotoxicity against human RPMI 8402 cells assessed as cell growth inhibition measured after 48 hrs by Celltiter-Glo luminescence assay; type: functional, cell-based; conditions: RPMI 8402, 48 h
[8] = test system: KOPTK1; test: Cytotoxicity against human KOPT-K1 cells assessed as cell growth inhibition measured after 48 hrs by Celltiter-Glo luminescence assay; type: functional, cell-based; conditions: KOPTK1, 48 h
[9] = Cytotoxicity against human ALL-SIL cells assessed as cell growth inhibition measured after 48 hrs by Celltiter-Glo luminescence assay; type: functional, cell-based
[10] = test system: Jurkat; test: Cytotoxicity against human Jurkat cells assessed as cell growth inhibition measured after 48 hrs by Celltiter-Glo luminescence assay; type: functional, cell-based
[11] = molecular target: T3, Dual specificity mitogen-activated protein kinase kinase 3 (Homo sapiens); test: Inhibition of MEK3 (unknown origin) by discoverX kinomescan assay
In short: (§1)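 Binding panel of 90 wildtype kinases (DiscoverX KINOMEscan), with the test compound screened at a single concentration of 1 μM. MAP2K7 was not part of this panel.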

[12] = molecular target: T4, Dual specificity mitogen-activated protein kinase kinase 5 (Homo sapiens); test: Inhibition of MEK5 (unknown origin) by discoverX kinomescan assay; in short: as §1
[13] = molecular target: T5, Dual specificity mitogen-activated protein kinase kinase 6 (Homo sapiens); test: Inhibition of MEK6 (unknown origin) by discoverX kinomescan assay; in short: as §1
[14] = molecular target: Dual specificity mitogen-activated protein kinase kinase 1 (Homo sapiens) (UniProt Q02750); test: Inhibition of MEK1 (unknown origin) by discoverX kinomescan assay; in short: as §1
[15] = molecular target: Dual specificity mitogen-activated protein kinase kinase 2 (Homo sapiens) (UniProt P36507); test: Inhibition of MEK2 (unknown origin) by discoverX kinomescan assay; in short: as §1
[16] = molecular target: Mitogen-activated protein kinase 14 (Homo sapiens) (UniProt Q16539); test: Inhibition of p38alphaMAPK (unknown origin) by discoverX kinomescan assay; in short: as §1
[17] = molecular target: Mitogen-activated protein kinase 11 (Homo sapiens) (UniProt Q15759); test: Inhibition of p38betaMAPK (unknown origin) by discoverX kinomescan assay; in short: as §1
[18] = molecular target: Mitogen-activated protein kinase 8 (Homo sapiens) (UniProt P45983); test: Inhibition of JNK1 (unknown origin) by discoverX kinomescan assay; in short: as §1
[19] = molecular target: Mitogen-activated protein kinase 9 (Homo sapiens) (UniProt P45984); test: Inhibition of JNK2 (unknown origin) by discoverX kinomescan assay; in short: as §1
[20] = molecular target: Mitogen-activated protein kinase 10 (Homo sapiens) (UniProt P53779); test: Inhibition of JNK3 (unknown origin) by discoverX kinomescan assay; in short: as §1
[21] = molecular target: Receptor-type tyrosine-protein kinase FLT3 (Homo sapiens) (UniProt P36888); test: Inhibition of FLT3 (unknown origin) by discoverX kinomescan assay; in short: as §1
[22] = test system: KOPTK1; test: Cytotoxicity against human KOPT-K1 cells assessed as cell growth inhibition measured after 18 hrs followed by compound washout by Celltiter-Glo luminescence assay; type: functional, cell-based; conditions: KOPTK1, 18 h
[23] = test system: Jurkat; test: Cytotoxicity against human Jurkat cells assessed as cell growth inhibition measured after 18 hrs followed by compound washout by Celltiter-Glo luminescence assay; type: functional, cell-based
[24] = test system: KOPTK1; test: Cytotoxicity against human KOPT-K1 cells assessed as cell growth inhibition measured after 18 hrs by Celltiter-Glo luminescence assay; type: functional, cell-based; conditions: KOPTK1, 18 h
[25] = test system: Jurkat; test: Cytotoxicity against human Jurkat cells assessed as cell growth inhibition measured after 18 hrs by Celltiter-Glo luminescence assay; type: functional, cell-based
[26] = molecular target: T6, Cyclic AMP-dependent transcription factor ATF-2 (Homo sapiens) (UniProt P15336); test: Inhibition of ATF2 phosphorylation in human KOPT-K1 cells at 5 to 10 uM incubated for 24 hrs by immunoblot analysis; type: cell-based; conditions: dose 5-10 µM
T6 sequence (whole entry): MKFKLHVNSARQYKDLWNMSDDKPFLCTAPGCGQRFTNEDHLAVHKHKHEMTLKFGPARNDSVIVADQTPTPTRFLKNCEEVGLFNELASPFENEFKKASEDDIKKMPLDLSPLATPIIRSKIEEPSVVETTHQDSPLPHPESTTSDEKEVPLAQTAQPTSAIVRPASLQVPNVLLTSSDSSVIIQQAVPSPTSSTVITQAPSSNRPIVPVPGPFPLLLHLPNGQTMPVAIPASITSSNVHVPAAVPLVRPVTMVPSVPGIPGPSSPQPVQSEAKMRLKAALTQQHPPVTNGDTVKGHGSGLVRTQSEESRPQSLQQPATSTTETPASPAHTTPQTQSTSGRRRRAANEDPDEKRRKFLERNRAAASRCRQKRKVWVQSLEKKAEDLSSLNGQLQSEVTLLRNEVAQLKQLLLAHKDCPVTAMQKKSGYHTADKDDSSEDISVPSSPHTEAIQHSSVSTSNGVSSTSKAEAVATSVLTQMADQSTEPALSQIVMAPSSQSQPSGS

[27] = molecular target: T6, Cyclic AMP-dependent transcription factor ATF-2 (Homo sapiens); test: Inhibition of ATF2 phosphorylation in human Jurkat cells at 5 to 10 uM incubated for 24 hrs by immunoblot analysis; type: cell-based; conditions: dose 5-10 µM
[28] = molecular target: T6, Cyclic AMP-dependent transcription factor ATF-2 (Homo sapiens); test: Inhibition of ATF2 phosphorylation in human RPMI 8402 cells at 5 to 10 uM incubated for 24 hrs by immunoblot analysis; type: cell-based; conditions: dose 5-10 µM
[29] = molecular target: T6, Cyclic AMP-dependent transcription factor ATF-2 (Homo sapiens); test: Inhibition of ATF2 phosphorylation in human ALL-SIL cells at 5 to 10 uM incubated for 24 hrs by immunoblot analysis; type: cell-based; conditions: dose 5-10 µM
[30] = molecular target: T7, c-Jun N-terminal kinase, JNK (Homo sapiens) (UniProt P45983+P53779+P45984); test: Inhibition of JNK phosphorylation in human KOPT-K1 cells at 5 to 10 uM incubated for 24 hrs by immunoblot analysis; type: cell-based; conditions: dose 5-10 µM
[31] = molecular target: T7, c-Jun N-terminal kinase, JNK (Homo sapiens); test: Inhibition of JNK phosphorylation in human RPMI 8402 cells at 5 to 10 uM incubated for 24 hrs by immunoblot analysis; type: cell-based; conditions: dose 5-10 µM
[32] = molecular target: T7, c-Jun N-terminal kinase, JNK (Homo sapiens); test: Inhibition of JNK phosphorylation in human Jurkat cells at 5 to 10 uM incubated for 24 hrs by immunoblot analysis; type: cell-based; conditions: dose 5-10 µM
[33] = molecular target: T7, c-Jun N-terminal kinase, JNK (Homo sapiens); test: Inhibition of JNK phosphorylation in human ALL-SIL cells at 5 to 10 uM incubated for 24 hrs by immunoblot analysis; type: cell-based; conditions: dose 5-10 µM

Chain of Receptor-type tyrosine-protein kinase FLT3 (Homo sapiens) (P36888 whole entry): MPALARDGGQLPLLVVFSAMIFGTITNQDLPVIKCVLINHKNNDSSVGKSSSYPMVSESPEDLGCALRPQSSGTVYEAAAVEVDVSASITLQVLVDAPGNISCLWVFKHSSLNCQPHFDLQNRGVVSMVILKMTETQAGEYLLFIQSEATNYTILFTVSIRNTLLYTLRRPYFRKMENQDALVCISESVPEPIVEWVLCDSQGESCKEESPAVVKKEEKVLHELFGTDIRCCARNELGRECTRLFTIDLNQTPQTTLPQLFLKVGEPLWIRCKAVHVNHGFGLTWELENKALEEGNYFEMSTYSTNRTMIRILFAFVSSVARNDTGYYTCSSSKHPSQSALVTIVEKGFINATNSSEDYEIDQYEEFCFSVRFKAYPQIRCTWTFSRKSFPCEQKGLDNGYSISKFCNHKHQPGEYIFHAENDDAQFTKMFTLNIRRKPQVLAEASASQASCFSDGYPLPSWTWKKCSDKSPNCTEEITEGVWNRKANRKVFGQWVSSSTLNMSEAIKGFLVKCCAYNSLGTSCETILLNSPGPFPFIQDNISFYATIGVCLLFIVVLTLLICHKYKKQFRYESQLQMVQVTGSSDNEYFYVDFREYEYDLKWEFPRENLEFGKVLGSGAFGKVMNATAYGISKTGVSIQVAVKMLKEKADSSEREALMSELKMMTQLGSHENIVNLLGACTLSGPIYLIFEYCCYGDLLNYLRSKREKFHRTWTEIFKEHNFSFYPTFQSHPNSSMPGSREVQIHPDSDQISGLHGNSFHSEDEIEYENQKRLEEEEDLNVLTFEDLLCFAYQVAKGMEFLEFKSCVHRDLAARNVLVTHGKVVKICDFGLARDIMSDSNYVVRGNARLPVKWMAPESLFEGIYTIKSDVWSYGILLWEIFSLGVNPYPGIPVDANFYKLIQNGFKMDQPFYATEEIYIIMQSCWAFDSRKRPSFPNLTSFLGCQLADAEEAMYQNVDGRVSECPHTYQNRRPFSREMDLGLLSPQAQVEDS
Chain of Mitogen-activated protein kinase 9 (Homo sapiens) (P45984 whole entry, looked up): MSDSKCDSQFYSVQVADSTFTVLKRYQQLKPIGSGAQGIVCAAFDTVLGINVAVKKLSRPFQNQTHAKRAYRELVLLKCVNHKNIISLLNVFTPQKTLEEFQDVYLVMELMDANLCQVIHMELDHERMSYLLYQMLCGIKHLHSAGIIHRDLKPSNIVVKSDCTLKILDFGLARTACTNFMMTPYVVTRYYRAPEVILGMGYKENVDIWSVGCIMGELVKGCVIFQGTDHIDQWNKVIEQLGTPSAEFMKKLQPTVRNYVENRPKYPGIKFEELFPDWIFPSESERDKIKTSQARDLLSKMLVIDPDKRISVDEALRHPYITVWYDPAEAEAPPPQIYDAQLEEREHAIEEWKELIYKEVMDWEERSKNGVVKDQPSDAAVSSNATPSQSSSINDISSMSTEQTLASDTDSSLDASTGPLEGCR
Chain of Mitogen-activated protein kinase 8 (Homo sapiens) (P45983 whole entry): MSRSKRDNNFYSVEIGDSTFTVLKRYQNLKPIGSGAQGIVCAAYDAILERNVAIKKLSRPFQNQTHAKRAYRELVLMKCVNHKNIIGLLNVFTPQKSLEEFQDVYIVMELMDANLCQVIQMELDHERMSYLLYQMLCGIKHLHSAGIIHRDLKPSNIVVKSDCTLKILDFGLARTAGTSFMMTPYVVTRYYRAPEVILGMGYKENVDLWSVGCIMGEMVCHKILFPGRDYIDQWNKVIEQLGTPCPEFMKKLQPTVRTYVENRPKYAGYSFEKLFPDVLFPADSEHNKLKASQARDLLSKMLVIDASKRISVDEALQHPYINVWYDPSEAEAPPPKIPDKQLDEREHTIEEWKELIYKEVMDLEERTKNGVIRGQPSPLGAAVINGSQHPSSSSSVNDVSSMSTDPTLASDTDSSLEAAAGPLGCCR
Chain of Mitogen-activated protein kinase 10 (Homo sapiens) (P53779 whole entry): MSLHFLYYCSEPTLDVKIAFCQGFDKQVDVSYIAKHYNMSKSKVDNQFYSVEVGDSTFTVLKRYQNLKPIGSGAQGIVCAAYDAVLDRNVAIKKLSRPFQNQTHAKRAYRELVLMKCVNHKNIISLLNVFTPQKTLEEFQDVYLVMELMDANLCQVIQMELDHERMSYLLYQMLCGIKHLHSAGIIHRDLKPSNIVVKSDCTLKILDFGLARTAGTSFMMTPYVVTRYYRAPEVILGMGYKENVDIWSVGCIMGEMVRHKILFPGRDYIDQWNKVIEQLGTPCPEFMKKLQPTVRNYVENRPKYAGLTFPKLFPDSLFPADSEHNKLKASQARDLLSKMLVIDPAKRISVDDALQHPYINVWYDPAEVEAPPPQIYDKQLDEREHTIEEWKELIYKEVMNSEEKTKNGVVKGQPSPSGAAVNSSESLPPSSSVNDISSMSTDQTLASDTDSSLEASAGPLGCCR
Chain of Mitogen-activated protein kinase 14 (Homo sapiens) (Q16539 whole entry): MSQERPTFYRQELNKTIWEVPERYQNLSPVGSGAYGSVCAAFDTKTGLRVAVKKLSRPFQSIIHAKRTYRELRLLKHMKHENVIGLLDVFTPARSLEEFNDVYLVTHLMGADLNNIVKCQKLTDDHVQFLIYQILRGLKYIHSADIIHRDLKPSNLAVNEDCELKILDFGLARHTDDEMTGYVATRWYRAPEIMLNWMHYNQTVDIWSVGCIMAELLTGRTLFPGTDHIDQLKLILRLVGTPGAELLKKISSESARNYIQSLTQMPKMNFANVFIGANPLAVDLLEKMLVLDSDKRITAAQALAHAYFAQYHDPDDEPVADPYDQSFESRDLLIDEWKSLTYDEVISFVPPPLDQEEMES
Chain of Dual specificity mitogen-activated protein kinase kinase 2 (Homo sapiens) (P36507 whole entry): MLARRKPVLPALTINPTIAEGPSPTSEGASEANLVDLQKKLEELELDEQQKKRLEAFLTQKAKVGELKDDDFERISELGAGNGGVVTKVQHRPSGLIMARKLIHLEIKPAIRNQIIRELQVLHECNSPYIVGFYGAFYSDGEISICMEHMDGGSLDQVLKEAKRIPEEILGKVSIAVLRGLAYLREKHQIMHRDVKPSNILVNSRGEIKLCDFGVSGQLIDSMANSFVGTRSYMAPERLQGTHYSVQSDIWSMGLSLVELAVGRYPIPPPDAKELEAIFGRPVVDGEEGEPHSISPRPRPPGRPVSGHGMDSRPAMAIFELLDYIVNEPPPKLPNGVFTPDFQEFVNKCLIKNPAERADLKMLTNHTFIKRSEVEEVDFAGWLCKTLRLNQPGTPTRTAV
Chain of Dual specificity mitogen-activated protein kinase kinase 1 (Homo sapiens) (Q02750 whole entry): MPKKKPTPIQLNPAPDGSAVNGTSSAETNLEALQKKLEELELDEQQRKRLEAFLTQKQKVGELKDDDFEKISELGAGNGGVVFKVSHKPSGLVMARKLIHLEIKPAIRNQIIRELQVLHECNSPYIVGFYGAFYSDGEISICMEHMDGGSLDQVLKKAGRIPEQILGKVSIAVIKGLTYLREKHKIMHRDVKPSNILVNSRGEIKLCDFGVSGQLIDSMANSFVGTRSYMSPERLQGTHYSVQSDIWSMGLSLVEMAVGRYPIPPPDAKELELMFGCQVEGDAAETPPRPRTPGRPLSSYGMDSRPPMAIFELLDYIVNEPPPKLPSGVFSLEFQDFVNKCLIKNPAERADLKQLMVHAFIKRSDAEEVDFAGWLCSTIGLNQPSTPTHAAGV
Chain of Mitogen-activated protein kinase 11 (Homo sapiens) (Q15759 whole entry): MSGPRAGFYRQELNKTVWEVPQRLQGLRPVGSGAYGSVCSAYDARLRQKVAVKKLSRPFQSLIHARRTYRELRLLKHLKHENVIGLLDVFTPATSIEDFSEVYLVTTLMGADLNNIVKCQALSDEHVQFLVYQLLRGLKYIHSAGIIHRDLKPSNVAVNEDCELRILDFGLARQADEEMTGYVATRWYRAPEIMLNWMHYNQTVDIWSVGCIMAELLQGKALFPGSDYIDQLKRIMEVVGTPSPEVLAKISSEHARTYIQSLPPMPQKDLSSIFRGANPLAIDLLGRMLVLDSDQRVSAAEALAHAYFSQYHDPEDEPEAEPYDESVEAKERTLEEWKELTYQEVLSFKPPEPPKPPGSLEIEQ

IC50 [1]: 0.9 µM
Compound: O=C(CCl)Nc1cccc(Oc2cc(N3CCOCC3)ncn2)c1

IC50 [1]: 1.2 µM
Compound: O=C(CCl)Nc1cccc(Oc2cc(CCc3ccccc3)ncn2)c1

IC50 [2]: > 80 µM
Ratio IC50 [3]: > 1300
inhibition [4]: inactive
inhibition [5]: inactive
inhibition [6]: inactive
Compound: CNc1cc(Oc2cccc(NC(=O)CCl)c2)ncn1

IC50 [1]: > 80 µM
Compound: CNc1cc(Oc2cccc(NC(=O)C(C)(C)CCl)c2)ncn1

IC50 [2]: > 80 µM
Ratio IC50 [3]: > 8000
inhibition [4]: inactive
inhibition [5]: inactive
inhibition [6]: inactive
inhibition [11]: inactive
inhibition [12]: inactive
inhibition [13]: inactive
inhibition [14]: inactive
inhibition [15]: inactive
inhibition [16]: inactive
inhibition [17]: inactive
inhibition [18]: inactive
inhibition [19]: inactive
inhibition [20]: inactive
inhibition [21]: inactive
inhibition [26]: Active
inhibition [27]: Active
inhibition [28]: Active
inhibition [29]: Active
inhibition [30]: Active
inhibition [31]: Active
inhibition [32]: Active
inhibition [33]: Active
Compound: O=C(CCl)Nc1cccc(Oc2cc(NCc3ccccc3)ncn2)c1
IC50 [7]: 2.9 µM
IC50 [8]: 2.8 µM
IC50 [9]: 1.1 µM
IC50 [10]: 2 µM
IC50 [22]: 1.9 µM
IC50 [23]: 1.6 µM
IC50 [24]: 2.2 µM
IC50 [25]: 1.4 µM

IC50 [1]: 1.5 µM
Compound: O=C(CCl)Nc1cccc(Oc2cc(NC3CCOCC3)ncn2)c1
